Screening data from PubChem BioAssay.
Arr AP2 block: inhibitors of human beta-arrestin and AP2 interaction | AID 504490 | FITC-arrestin peptide / GST-AP2 beads, flow cytometry; AP2 beta2 appendage carries R879A mutation | 0.31% of 340,000 active | inhibition, % at 10 µM;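 active = inhibition above a set limit, near 3 SD of compounds lacking own fluorescence, cut at about 54% in these data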
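test system = AP2 appendage R879A on GSH beads | buffer or medium = PBS plus Tween 20 (0.05%) and BSA (0.1%) | incubation = 12 min plus 1 h, RT | detection = bead flow cytometry, FITC channel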
MEKK2mut PB1 HTS: signal of MEK5 binding to mutant human MEKK2 PB1 domain; bead flow cytometry, Alexa488-MEK5 binding to MEKK2 mutant; percent response, % at 10 µM; 0.35% of 290,000 active; in the data active = percent response above about 24%, passing the limit was not always enough
MEKK2 WT-MEK5: raises or lowers MEK5 binding to wildtype human MEKK2 PB1 domain | AID 1531 | binding response (% of control), % at 10 µM | Q9Y2U5 | 1.1% of 290,000 active | bead flow cytometry, Alexa488-MEK5 binding to MEKK2 WT; actives lie on both sides; in the data active = binding response below about 67% or above about 130%
MEKK3 PB1 HTS: modulators (inhibitors or enhancers) of MEK5 binding to human MEKK3 PB1 domain; bead-based flow cytometry, Alexa488-MEK5 binding to MEKK3; actives lie on both sides; 0 = blocked by unlabeled MEK5, 100 = vehicle; binding response (% of control), % at 10 µM; 1.4% of 290,000 active; AID 1529;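 active = binding response more than 3 SD above or below the average of its plate-row segment, actives on both sides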;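 also: Alexa488 bead fluorescence after subtracting the streptavidin-only scavenger bead signal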
Arr AP2 CP1: inhibitors of human beta-arrestin and AP2 interaction. shares compounds with Arr AP2 block. GST-AP2 beads, FITC arrestin peptide binding, flow cytometry; GST-fused beta2-adaptin appendage, R879A mutant. inhibition, % at 10 µM. 2% of 1,300 active. AID 504908;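 active = inhibition above a set limit, roughly 3 SD of non-fluorescent compound noise, cut at about 38% in these data; inactive = inhibition at or below that limit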;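 also: loss of bead fluorescence from 50 nM FITC arrestin peptide bound to appendage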
Target sequence (P63010 whole entry, looked up, the tested form may be a part, one chain of several): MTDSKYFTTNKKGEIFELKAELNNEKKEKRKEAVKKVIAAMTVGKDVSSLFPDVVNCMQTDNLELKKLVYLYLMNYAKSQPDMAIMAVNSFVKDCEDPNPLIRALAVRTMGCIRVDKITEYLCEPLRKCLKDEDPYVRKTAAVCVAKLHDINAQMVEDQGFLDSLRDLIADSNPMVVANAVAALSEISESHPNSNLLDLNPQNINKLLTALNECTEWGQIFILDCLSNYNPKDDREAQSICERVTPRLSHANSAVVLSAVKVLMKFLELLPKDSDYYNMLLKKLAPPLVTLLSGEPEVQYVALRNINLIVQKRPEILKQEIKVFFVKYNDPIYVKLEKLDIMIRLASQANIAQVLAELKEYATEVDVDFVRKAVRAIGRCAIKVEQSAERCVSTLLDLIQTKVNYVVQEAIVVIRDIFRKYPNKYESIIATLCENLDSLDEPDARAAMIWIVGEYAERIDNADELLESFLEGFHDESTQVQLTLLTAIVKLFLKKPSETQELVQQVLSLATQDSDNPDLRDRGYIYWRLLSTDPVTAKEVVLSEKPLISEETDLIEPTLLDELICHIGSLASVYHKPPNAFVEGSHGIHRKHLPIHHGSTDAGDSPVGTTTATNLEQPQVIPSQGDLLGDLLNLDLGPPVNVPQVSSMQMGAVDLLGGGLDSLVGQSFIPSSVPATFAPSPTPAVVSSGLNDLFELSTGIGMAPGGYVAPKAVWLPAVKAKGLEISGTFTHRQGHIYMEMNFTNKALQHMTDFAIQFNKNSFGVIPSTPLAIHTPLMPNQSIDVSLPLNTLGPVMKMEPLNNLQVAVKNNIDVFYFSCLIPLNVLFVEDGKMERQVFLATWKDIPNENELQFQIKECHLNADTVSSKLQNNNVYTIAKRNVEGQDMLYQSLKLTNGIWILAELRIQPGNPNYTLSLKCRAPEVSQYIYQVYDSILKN
GST GSH counter: GST-GSH bead binding interference, counter-screen; shares compounds with Arr AP2 block; inhibition, % at 10 µM; GST-fluorescein binding to GSH beads, fluorescence; 2% of 1,300 active; AID 588338;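 active = inhibition above 50%, about 3 SD of the inhibition seen with non-fluorescent compounds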;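 also: fluorescein maleimide labelled GST captured on 4 micron glutathione beads; higher means more loss of bead fluorescence from quenching or blocked binding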
Large screens that a line does not name were inactive (follow-up assays come after a bar, where shown). In the library only some 2.3% were active in any assay of this set; here they are far more common.

O=C(Nc1cc(C2CC2)nn1-c1ccccc1)c1ccc(F)cc1	none (no result: MEKK2mut PB1 HTS, MEKK2 WT-MEK5, MEKK3 PB1 HTS)
COc1ccc(Nc2nc3cc(C)ccc3cc2C#N)c(OC)c1	Arr AP2 block 91 | Arr AP2 CP1 inactive | GST GSH counter 75
CCCCNC(=O)N1c2ccccc2CC1C (configuration not stated)	Arr AP2 block 57 | Arr AP2 CP1 inactive | GST GSH counter inactive
Cc1nc(NCCN2CCOCC2)c2oc3ccccc3c2n1	Arr AP2 block 55 | Arr AP2 CP1 inactive | GST GSH counter inactive
C[C@]12c3[nH]c4ccccc4c3CCN1C(=O)C(CC(=O)NCCCn1ccnc1)C[C@@H]2C(=O)N1CCOCC1 (some centres not stated)	none (no result: MEKK2mut PB1 HTS, MEKK2 WT-MEK5, MEKK3 PB1 HTS)
Cc1cnc(C(=O)OCC(=O)N2c3ccccc3CC2C)cn1 (configuration not stated)	Arr AP2 block 55 | Arr AP2 CP1 inactive | GST GSH counter inactive
CN(C)c1cc2c(cc1NC(=O)c1ccccc1Cl)n(C)c(=O)n2C	none | Arr AP2 CP1 inactive | GST GSH counter inactive
NC(=O)c1c(/N=C/c2cccs2)sc2c1CCCC2	none
Cc1cccc(NC(=O)CSc2ncnc3sc(C)cc23)c1	none
CC(C)(C)NC(=O)C1Cc2ccccc2CN1C(=O)Nc1ccccc1Cl (configuration not stated)	Arr AP2 block 83 | Arr AP2 CP1 inactive | GST GSH counter inactive
COc1ccc2nc(C)cc(N3CCN(S(=O)(=O)c4ccccc4F)CC3)c2c1	Arr AP2 block 62 (no result: MEKK2mut PB1 HTS, MEKK2 WT-MEK5, MEKK3 PB1 HTS) | Arr AP2 CP1 inactive | GST GSH counter inactive
Clc1ccccc1CN1CCN(c2ncccn2)CC1	Arr AP2 block 58 | Arr AP2 CP1 inactive | GST GSH counter inactive
COCCCNC(=O)c1cc(Sc2nnc(C)s2)nc2ccccc12	none
CCN1CCN(S(=O)(=O)c2ccc(OC)c(NC(=O)c3ccccc3)c2)CC1	none | Arr AP2 CP1 inactive | GST GSH counter inactive
Cn1c(=O)[nH]c(=O)c2c1nc(N1CCCCCC1)n2Cc1cccc2ccccc12	Arr AP2 block 100 | Arr AP2 CP1 inactive | GST GSH counter inactive
COc1ccc(OCCC(=O)OCC(=O)NCc2ccc(F)cc2)cc1	none
CCC(C)c1ccc(NC(=O)c2c([N+](=O)[O-])cnn2CC)cc1 (configuration not stated)	none
c1ccn2cc(-c3ccc4c(c3)OCCO4)nc2c1	Arr AP2 block 58 | Arr AP2 CP1 inactive | GST GSH counter inactive
CC(C)c1nnc(NC(=O)Cc2ccccc2[N+](=O)[O-])s1	Arr AP2 block 58 | Arr AP2 CP1 inactive | GST GSH counter inactive
Cc1cccc(/C=C/c2onc(C)c2S(=O)(=O)N2CCC(C(=O)N3CCCCC3)CC2)c1	Arr AP2 block 55 | Arr AP2 CP1 inactive | GST GSH counter inactive
O=C(O)c1ccccc1NS(=O)(=O)c1ccc(NNC(=S)Nc2ccc(OC(F)F)cc2)c([N+](=O)[O-])c1	Arr AP2 block 62 | Arr AP2 CP1 inactive | GST GSH counter inactive
COc1cc(CC(=O)OCC(=O)N2CCCCC2)cc(OC)c1OC	Arr AP2 block 58 | Arr AP2 CP1 inactive | GST GSH counter inactive
Cn1c(=O)n(C)c2cc(N3CCOCC3)c(NC(=O)c3cccc(Cl)c3)cc21	none | Arr AP2 CP1 inactive | GST GSH counter inactive
Cc1nc2ccccc2c(=O)n1NC(=O)C1CC1	none
COc1cc2c(cc1OC)C(=O)CCS2	Arr AP2 block 75 | Arr AP2 CP1 inactive | GST GSH counter inactive
Cc1ccc(OCC(=O)NC2CCCc3ccccc32)c(C)c1 (configuration not stated)	none
N#CC1=C(N)Oc2cc(N)ccc2C1c1ccccc1Cl (configuration not stated)	none
COc1cccc(NC(=O)Cn2c(=O)oc3ccccc32)c1	none
COc1ccc(-c2nnn(Cc3ccccc3)n2)cc1OC	none
COc1ccc(CCN2C(=O)CS/C2=N\NC(=O)c2ccc(C(C)(C)C)cc2)cc1OC	Arr AP2 block 62 | Arr AP2 CP1 inactive | GST GSH counter inactive
COc1ccccc1C(=O)Nc1nnc(S(=O)(=O)N2CCCCC2)s1	Arr AP2 block 64 | Arr AP2 CP1 inactive | GST GSH counter inactive
COC(=O)CNC(=O)C12CC3(C)CC(C)(CC(C)(C3)C1)C2	Arr AP2 block 59 | Arr AP2 CP1 inactive | GST GSH counter inactive
COc1ccc2c(c1)c1ccc3c(c1n2C)C(=O)C=CC3=O	Arr AP2 block 57 | Arr AP2 CP1 inactive | GST GSH counter inactive
COCc1cc(CN2CCCC2)c(O)c2ncccc12	none
COc1cccc(NC(=O)c2cc(-c3ccc(C)o3)nc3ccccc23)c1	Arr AP2 block 54 | Arr AP2 CP1 inactive | GST GSH counter inactive
CCn1c(=O)n(CC)c2cc(N3CCCC3)c(NC(=O)c3ccc(OC)c(Br)c3)cc21	none | Arr AP2 CP1 inactive | GST GSH counter inactive
CC(C)Cn1c(N)c(C(=O)COC(=O)C2CC(=O)N(c3ccc4c(c3)OCCO4)C2)c(=O)n(C)c1=O (configuration not stated)	none (no result: MEKK2mut PB1 HTS, MEKK2 WT-MEK5, MEKK3 PB1 HTS)
Oc1ccccc1-c1nnc(COc2ccc(Cl)cc2Cl)o1	none
Cc1ccc(Cl)cc1NC(=S)NCc1cccn1C	none
CCS(=O)(=O)Nc1cccc(C2=NN(S(=O)(=O)c3ccc(C)cc3)C(c3cccs3)C2)c1 (configuration not stated)	none
O=C(NN1C(=O)c2ccccc2NC1c1ccoc1)c1ccc([N+](=O)[O-])cc1 (configuration not stated)	Arr AP2 block 57 | Arr AP2 CP1 inactive | GST GSH counter inactive
Cc1cccc(OCC(O)CN2CCN(c3ccccn3)CC2)c1C (configuration not stated)	none
CC(C)c1ccccc1OS(N)(=O)=O	none
CC1CN(S(=O)(=O)c2ccc(CN3C(=O)c4cccnc4C3=O)cc2)c2ccccc2O1 (configuration not stated)	Arr AP2 block 59 | Arr AP2 CP1 inactive | GST GSH counter inactive
CC(C)c1ccccc1NC1=CC(=O)CC(C)(C)C1	none
O=C(COc1ccccc1C(=O)NCc1ccccn1)Nc1ccc(Br)cc1	none
COCCNC(=O)C(c1ccc(C)cc1)N(CCOC)C(=O)CCC(=O)Nc1ccccn1 (configuration not stated)	none
COc1cccc(OC)c1C(=O)Nc1cc2c(cc1N1CCOCC1)n(C)c(=O)n2C	none | Arr AP2 CP1 inactive | GST GSH counter inactive
COCCN(C(=O)CCCC(=O)Nc1ccccn1)C(C(=O)NC1CCCCC1)c1ccc(C)cc1 (configuration not stated)	Arr AP2 block 101 | Arr AP2 CP1 inactive | GST GSH counter inactive
COc1ccc(NC(=O)/C(=C/c2cccnc2)NC(=O)c2cccs2)cc1	Arr AP2 block 66 | Arr AP2 CP1 inactive | GST GSH counter inactive
O=C(CCN1C(=O)/C(=C/c2ccccc2)SC1=S)NNC(=O)c1cccnc1	Arr AP2 block 106 | Arr AP2 CP1 inactive | GST GSH counter inactive
C/C(=C\c1ccco1)CN1CCN(Cc2ccc(C)o2)C(CCO)C1 (configuration not stated)	none
COC(=O)C(Cc1csc2ccc(Cl)cc12)NC(=O)c1ccc(Cl)cc1 (configuration not stated)	none
